Results of several laboratories.
Lines come from different studies, so protocols differ.
Target: Serine/threonine-protein kinase SIK2 (SIK2, Homo sapiens, UniProt Q9H0K1)

Compound	read-out	action	technique	tested at	quantity	result
CC(=O)C1=C(C)N(c2cccc(C(F)(F)F)c2)C(=O)N[C@@H]1c1ccc(C#N)nc1	cell-free assay		competition with immobilised ligand	1 µM	remaining binding	87.8%
N#CCCc1ccc2c(c1)-c1[nH]c3ccc([N+](=O)[O-])cc3c1CC(=O)N2	cell-free assay			0.5 µM	remaining signal	44.2%
COc1cc(-c2cc(-c3ccc(N4CCNCC4)cc3)cnc2N)cc(OC)c1OC	enzyme activity	inhibitor		1 µM	inhibition	82%
CC(C)(C)c1nc(-c2cccc(NS(=O)(=O)c3c(F)cccc3F)c2F)c(-c2ccnc(N)n2)s1	enzyme activity	inhibitor	radiometric	1 µM	remaining activity	98%
CNC(=O)Nc1ccc2c(c1)[C@@]1(CC2)OC(=O)N(CC(=O)N(Cc2ccc(F)cc2)[C@@H](C)C(F)(F)F)C1=O	cell-free assay		competition with immobilised ligand	1 µM	remaining binding	88%
CCCS(=O)(=O)Nc1ccc(F)c(C(=O)c2c[nH]c3ncc(-c4ccc(Cl)cc4)cc23)c1F	enzyme activity	inhibitor		1 µM	inhibition	< 10%
CCOc1cc(-c2nncn2C)ccc1Nc1ncc2cc(C)nc(NCC(C)(C)C)c2n1	enzyme activity	inhibitor	FRET	1 µM	inhibition	< 15%
O=C(Nc1cnn(-c2csc(C(=O)NC3COC3)c2)c1)Nc1ccccc1Cl	enzyme activity	inhibitor		5 µM	remaining activity	97%
CC(C)(O)[C@H]1CC[C@H](Nc2ccc3ncc(-c4cccc(C(F)(F)F)c4)n3n2)CC1	enzyme activity	inhibitor		1 µM	remaining activity	47.7%
O=C1CCc2cc(Nc3cc(OC4CCOCC4)c([N+](=O)[O-])cc3Cl)ccc2N1	cell-free assay		competition with immobilised ligand	1 µM	remaining binding	100%
C[S+]([O-])c1ccc(-c2nc(-c3ccncc3)c(-c3ccc(F)cc3)[nH]2)cc1 (stereo not shown)	cell-free assay			0.5 µM	remaining signal	82.1%
Cc1nccc(COC(=O)N2C[C@@H]3[C@@H](CNC(=O)c4ccc5[nH]nnc5c4)[C@@H]3C2)n1	cell-free assay		competition with immobilised ligand	1 µM	remaining binding	92%
O=C1NC(=O)c2cc(Nc3ccc(F)cc3)c(Nc3ccc(F)cc3)cc21	cell-free assay			0.5 µM	remaining signal	103%
COc1cc(Cl)c(C(=O)N[C@@H](CN[C@H]2CC[C@@H](N)CC2)Cc2ccc(C#N)cc2)cc1-c1ccc(CN[C@H](C)c2ccc(C)cc2)o1	enzyme activity	inhibitor		1 µM	remaining activity	96%
FC(F)(F)Oc1cccc(-c2cnc3ccc(-c4ccncc4)nn23)c1	enzyme activity	inhibitor	radiometric	5 µM	activity vs control	69%
CN(C)C(=O)Cn1cc(-c2nc(C3(c4ccc(-c5cnc(N)nc5)cc4)CC3)no2)cn1	cell-free assay		competition with immobilised ligand	1 µM	remaining binding	100%
COc1cc2ncnc(Nc3ccc(Oc4ccccc4)c(C)c3C)c2cc1OC	enzyme activity	inhibitor		1 µM	inhibition	0%
Cc1cc(NC(=O)c2cccc(S(F)(F)(F)(F)F)c2)cc(-n2ccn3nc(-c4cccnc4)cc23)c1	cell-free assay		competition with immobilised ligand	1 µM	remaining binding	100%
CC/C(=N\NC(=O)NCc1cccc(O)c1)c1ccc(O)c(C)c1O	enzyme activity	inhibitor		0.1 µM	inhibition	-5.5%
